Experimental data reported in ChEMBL document CHEMBL1136914, “Synthesis and structure-activity relationships of bengazole A analogs” (2009).
Values after ≈ are worked out from the molar mass of the structure shown. Active and inactive are the calls of the source. The calls are words filed in the database; no cut-off is given here.

Columns and labels:
Pichia kudriavzevii [1] = assay: Antifungal activity against Candida krusei up to 300 ug/disk by paper disk diffusion assay; format: functional, organism-based
How it was run: (§1)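 Disk diffusion on agar; test material applied as μg per paper disk (doses up to 300 μg/disk); activity read as zone of growth inhibition in mm.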

Nakaseomyces glabratus [2] = assay: Antifungal activity against Candida glabrata up to 300 ug/disk by paper disk diffusion assay; format: functional, organism-based; how it was run: as §1
Candida albicans [3] = assay: Antifungal activity against Candida albicans ATCC 14503 up to 300 ug/disk by paper disk diffusion assay; format: functional, organism-based; how it was run: as §1
Candida albicans [4] = assay: Antifungal activity against Candida albicans isolate 96-489 up to 300 ug/disk by paper disk diffusion assay; format: functional, organism-based; how it was run: as §1
Candida albicans [5] = assay: Antifungal activity against Candida albicans ATCC 14503 at 300 ug/disk by disk diffusion assay; format: functional; conditions: read-out: IZ; how it was run: as §1
Pichia kudriavzevii [6] = assay: Antifungal activity against Candida krusei at 300 ug/disk by disk diffusion assay; format: functional; conditions: read-out: IZ; how it was run: as §1
Candida albicans [7] = assay: Antifungal activity against Candida albicans isolate 96-489 after 24 hrs by microbroth dilution method; format: functional; conditions: isolate 96-489, 24 h
How it was run: (§2)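 Microbroth dilution MIC in RPMI medium, incubated at 37 °C for 24 h; MIC reported in μg/mL.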

Pichia kudriavzevii [8] = assay: Antifungal activity against Candida krusei after 48 hrs by microbroth dilution method; format: functional
How it was run: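 Microbroth dilution MIC in RPMI medium at 37 °C, with incubation extended to 48 h; MIC given in μg/mL.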

Candida albicans [9] = assay: Antifungal activity against Candida albicans ATCC 14503 after 24 hrs by microbroth dilution method; format: functional; conditions: ATCC 14503, 24 h; how it was run: as §2
Candida albicans [10] = assay: Antifungal activity against Candida albicans isolate 96-489 at 300 ug/disk by disk diffusion assay; format: functional; conditions: read-out: IZ
How it was run: (§3)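 Agar disk diffusion against a panel of five Candida species, including fluconazole-resistant strains. Compound was applied per disk at doses up to 300 μg/disk. Activity was read as the diameter of the zone of growth inhibition, in mm.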

Candida albicans [11] = assay: Antifungal activity against fluconazole-resistant Candida albicans CDFR1 […]; format: functional
Nakaseomyces glabratus [12] = assay: Antifungal activity against fluconazole-resistant Candida glabrata at 300 ug/disk by disk diffusion assay; format: functional; conditions: read-out: IZ; how it was run: as §3
Candida albicans [13] = assay: Antifungal activity against fluconazole-resistant Candida albicans CDFR1 at 300 ug/disk by disk diffusion assay; format: functional; conditions: read-out: IZ; how it was run: as §3
Candida albicans [14] = assay: Antifungal activity against Candida albicans ATCC 14503 at 5 ug/disk by disk diffusion assay; format: functional; conditions: read-out: IZ; how it was run: as §1
Pichia kudriavzevii [15] = assay: Antifungal activity against Candida krusei at 5 ug/disk by disk diffusion assay; format: functional; conditions: read-out: IZ; how it was run: as §1
Candida albicans [16] = assay: Antifungal activity against Candida albicans isolate 96-489 at 5 ug/disk by disk diffusion assay; format: functional; conditions: read-out: IZ; how it was run: as §1
Candida albicans [17] = assay: Antifungal activity against fluconazole-resistant Candida albicans CDFR1 at 5 ug/disk by disk diffusion assay; format: functional; conditions: read-out: IZ; how it was run: as §3
Nakaseomyces glabratus [18] = assay: Antifungal activity against fluconazole-resistant Candida glabrata at 5 ug/disk by disk diffusion assay; format: functional; conditions: read-out: IZ; how it was run: as §3
Pseudomonas aeruginosa = assay: Antibacterial activity against Pseudomonas aeruginosa; format: functional, organism-based
Candida albicans [19] = assay: Antifungal activity against Candida albicans isolate 96-489 at 10 ug/disk by disk diffusion assay; format: functional; conditions: read-out: IZ; how it was run: as §1
Escherichia coli = assay: Antibacterial activity against Escherichia coli; format: functional, organism-based
Candida albicans [20] = assay: Antifungal activity against Candida albicans ATCC 14503; format: functional
Staphylococcus aureus = assay: Antibacterial activity against Staphylococcus aureus; format: functional, organism-based
Candida albicans [21] = assay: Antifungal activity against fluconazole-resistant Candida albicans CDFR1 at 10 ug/disk by disk diffusion assay; format: functional; conditions: read-out: IZ; how it was run: as §3
Pichia kudriavzevii [22] = assay: Antifungal activity against Candida krusei at 10 ug/disk by disk diffusion assay; format: functional; conditions: read-out: IZ; how it was run: as §1
Candida albicans [23] = assay: Antifungal activity against Candida albicans ATCC 14503 at 10 ug/disk by disk diffusion assay; format: functional; conditions: read-out: IZ; how it was run: as §3
Nakaseomyces glabratus [24] = assay: Antifungal activity against fluconazole-resistant Candida glabrata at 10 ug/disk by disk diffusion assay; format: functional; conditions: read-out: IZ; how it was run: as §3

SMILES | Activity (Pichia kudriavzevii [1]) | Activity (Nakaseomyces glabratus [2]) | Activity (Candida albicans [3]) | Activity (Candida albicans [4]) | zone of inhibition at 300 µg/disc (Candida albicans [5]) | zone of inhibition at 300 µg/disc (Pichia kudriavzevii [6]) | zone of inhibition at 300 µg/disc (Candida albicans [10]) | MIC (Candida albicans [11]) | zone of inhibition at 300 µg/disc (Nakaseomyces glabratus [12]) | other results
CCCCCCCCCCCCCC(=O)OC(c1ccccc1)c1nc(C(CCC)O[Si](C)(C)C(C)(C)C)co1 (stereo not given) | inactive | inactive | inactive | inactive |  |  |  |  |  | 
CSc1ncc(C(O)c2ccccc2)o1 (stereo not given) |  |  |  |  | 10 mm | 9 mm |  |  |  | 
CCCCCCCCCCCCCC(=O)OC(c1ccc2ccccc2c1)c1cnco1 (stereo not given) |  |  |  |  |  |  |  |  |  | MIC (Candida albicans [7]): > 64 µg/mL; MIC (Pichia kudriavzevii [8]): > 64 µg/mL; MIC (Candida albicans [9]): > 64 µg/mL
CC(C)(C)C(O)c1cocn1 (stereo not given) |  |  |  |  | 0 mm | 0 mm | 0 mm | > 32 µg/mL | 0 mm | zone of inhibition at 300 µg/disc (Candida albicans [13]): 0 mm
CCCCCCCCCCCCCC(=O)OC(c1cnc(SC)o1)C(C)(C)C (stereo not given) |  |  |  |  | 0 mm | 0 mm | 0 mm | > 32 µg/mL | 0 mm | zone of inhibition at 300 µg/disc (Candida albicans [13]): 0 mm
CCCC(O[Si](C)(C)C(C)(C)C)c1coc(C(O)c2cnco2)n1 (stereo not given) | inactive | inactive | inactive | inactive |  |  |  |  |  | 
CCCC(O[Si](C)(C)C(C)(C)C)c1coc(C(O)c2ccco2)n1 (stereo not given) | inactive | inactive | inactive | inactive |  |  |  |  |  | 
COc1ccc(C(O)c2cnc(SC)o2)cc1 (stereo not given) |  |  |  |  | 8 mm | 0 mm | 0 mm |  |  | 
C[C@@H](O[Si](C)(C)C(C)(C)C)[C@@H]1OC(C)(C)O[C@@H]1C[C@H](O)c1cocn1 |  |  |  |  | 10 mm | 9 mm | 0 mm | > 32 µg/mL | 0 mm | zone of inhibition at 300 µg/disc (Candida albicans [13]): 0 mm
OC(c1ccccc1)c1cnco1 (stereo not given) |  |  |  |  | 10 mm | 9 mm |  |  |  | 
CCCCCCCCCCCCCC(=O)OC(c1ccco1)c1nc(C(O)CCC)co1 (stereo not given) | inactive | inactive | inactive | inactive |  |  |  |  |  | 
CCCCCCCCCCCCCC(=O)OC(c1ccccc1)c1cnc(SC)o1 (stereo not given) |  |  |  |  | 0 mm | 0 mm | 0 mm | > 32 µg/mL | 0 mm | zone of inhibition at 300 µg/disc (Candida albicans [13]): 0 mm
CCCCCCCCCCCCCC(=O)OC(c1ccc(Br)cc1)c1cnc(SC)o1 (stereo not given) |  |  |  |  | 0 mm | 0 mm | 0 mm | > 32 µg/mL | 0 mm | MIC (Candida albicans [7]): > 64 µg/mL; MIC (Pichia kudriavzevii [8]): > 64 µg/mL; MIC (Candida albicans [9]): > 64 µg/mL; zone of inhibition at 300 µg/disc (Candida albicans [13]): 0 mm
CCCCCCCCCCCCCC(=O)OC(c1ccccc1)c1nc(C(O)CCC)co1 (stereo not given) | inactive | inactive | inactive | inactive |  |  |  |  |  | 
C[C@@H](O[Si](C)(C)C(C)(C)C)[C@@H]1OC(C)(C)O[C@@H]1C[C@@H](O)c1cocn1 |  |  |  |  | 8 mm | 0 mm | 0 mm | > 32 µg/mL | 0 mm | zone of inhibition at 300 µg/disc (Candida albicans [13]): 0 mm
OC(c1ccc2ccccc2c1)c1cnco1 (stereo not given) |  |  |  |  | 10 mm | 7.5 mm |  |  |  | MIC (Candida albicans [7]): 32 µg/mL (≈ 142 µM); MIC (Pichia kudriavzevii [8]): > 64 µg/mL; MIC (Candida albicans [9]): > 64 µg/mL
CCCC(O[Si](C)(C)C(C)(C)C)c1coc(C(O)c2ccccc2)n1 (stereo not given) | inactive | inactive | inactive | inactive |  |  |  |  |  | 
CCCCCCCCCCCCCC(=O)OC(c1ccc2ccccc2c1)c1cnc(SC)o1 (stereo not given) |  |  |  |  |  |  |  |  |  | MIC (Candida albicans [7]): > 64 µg/mL; MIC (Pichia kudriavzevii [8]): > 64 µg/mL; MIC (Candida albicans [9]): > 64 µg/mL
CSc1ncc(C(O)c2ccc(Br)cc2)o1 (stereo not given) |  |  |  |  | 13 mm | 9 mm | 12 mm |  |  | MIC (Candida albicans [7]): 8 µg/mL (≈ 26.7 µM); MIC (Pichia kudriavzevii [8]): 4 µg/mL (≈ 13.3 µM); MIC (Candida albicans [9]): 4 µg/mL (≈ 13.3 µM)
CCCCCCCCCCCCCC(=O)OC(c1cnco1)C(C)(C)C (stereo not given) |  |  |  |  | 0 mm | 0 mm | 0 mm | > 32 µg/mL | 0 mm | zone of inhibition at 300 µg/disc (Candida albicans [13]): 0 mm
CCCCCCCCCCCCCC(=O)OC(c1cnco1)c1nc(C(O)CCC)co1 (stereo not given) | inactive | inactive | inactive | inactive |  |  |  |  |  | 
CCCCCCCCCCCCCC(=O)OC(c1ccccc1)c1cnco1 (stereo not given) |  |  |  |  | 0 mm | 0 mm | 0 mm | > 32 µg/mL | 0 mm | zone of inhibition at 300 µg/disc (Candida albicans [13]): 0 mm
CCCCCCCCCCCCCC(=O)OC(c1cnco1)c1nc(C(CCC)O[Si](C)(C)C(C)(C)C)co1 (stereo not given) | inactive | inactive | inactive | inactive |  |  |  |  |  | 
C[C@@H]1[C@H](O)[C@@H](C)/C=C/C=C/C=C/C=C/C=C/C=C/C=C/[C@H](O[C@@H]2O[C@H](C)[C@@H](O)[C@H](N)[C@@H]2O)C[C@@H]2O[C@](O)(C[C@@H](O)C[C@@H](O)[C@H](O)CC[C@@H](O)C[C@@H](O)CC(=O)O[C@H]1C)C[C@H](O)[C@H]2C(=O)O [AMPHOTERICIN B] |  |  |  |  |  |  |  | > 32 µg/mL |  | zone of inhibition at 5 µg/disc (Candida albicans [14]): 22 mm; zone of inhibition at 5 µg/disc (Pichia kudriavzevii [15]): 15 mm; MIC (Candida albicans [7]): 0.5 µg/mL (≈ 0.541 µM); zone of inhibition at 5 µg/disc (Candida albicans [16]): 12 mm; zone of inhibition at 5 µg/disc (Candida albicans [17]): 23 mm; MIC (Pichia kudriavzevii [8]): 0.25 µg/mL (≈ 0.271 µM); zone of inhibition at 5 µg/disc (Nakaseomyces glabratus [18]): 19 mm; MIC (Candida albicans [9]): 0.5 µg/mL (≈ 0.541 µM)
CSc1ncc(C(O)C(C)(C)C)o1 (stereo not given) |  |  |  |  |  | 0 mm |  |  |  | 
CCCCCCCCCCCCCC(=O)O[C@@H](c1cnco1)c1nc([C@@H](O)C[C@@H](O)[C@@H](O)[C@@H](C)O)co1 [BENGAZOLE A] |  |  |  |  |  |  |  | > 32 µg/mL |  | Activity (Pseudomonas aeruginosa): inactive; MIC (Candida albicans [7]): 1 µg/mL (≈ 1.91 µM); zone of inhibition at 10 µg/disc (Candida albicans [19]): 15 mm; Activity (Escherichia coli): inactive; MIC (Candida albicans [20]): 1 µg/mL (≈ 1.91 µM); MIC (Candida albicans [9]): 1 µg/mL (≈ 1.91 µM); Activity (Staphylococcus aureus): inactive; zone of inhibition at 10 µg/disc (Candida albicans [21]): 50 mm; zone of inhibition at 10 µg/disc (Pichia kudriavzevii [22]): 35 mm; zone of inhibition at 10 µg/disc (Candida albicans [23]): 50 mm; zone of inhibition at 10 µg/disc (Nakaseomyces glabratus [24]): 15 mm
O=Cc1cocn1 |  |  |  |  |  |  |  | > 32 µg/mL | 10 mm | 
CCCCCCCCCCCCCC(=O)OC(c1ccco1)c1nc(C(CCC)O[Si](C)(C)C(C)(C)C)co1 (stereo not given) | inactive | inactive | inactive | inactive |  |  |  |  |  | 
